Source: ChEMBL document CHEMBL2034857, “Discovery of the macrocycle (9E)-15-(2-(pyrrolidin-1-yl)ethoxy)-7,12,25-trioxa-19,21,24-triaza-tetracyclo[18.3.1.1(2,5).1(14,18)]hexacosa-1(24),2,4,9,14(26),15,17,20,22-nonaene (SB1578), a potent inhibitor of janus kinase 2/fms-like tyrosine kinase-3 (JAK2/FLT3) for the treatment of rheumatoid …” (J Med Chem, 2012)
≈ marks a conversion by molar mass, not a printed value.

Key:
Mus musculus [1] = test: Antiarthritic activity in po dosed B10/R3 mouse immunized with bovine type2 collagen in Freund's complete adjuvant assessed as inhibition of increase in clinical arthritic scores administered bid for 10 days measured for 10 days; assay type: functional, organism-based
[2] = Selectivity ratio of IC50 for recombinant CDK2 to IC50 for recombinant JAK2
[3] = Selectivity ratio of IC50 for recombinant JAK1 to IC50 for recombinant JAK2
[4] = Selectivity ratio of IC50 for recombinant JAK3 to IC50 for recombinant JAK2
Mus musculus [5] = test: Antiarthritic activity in B10/R3 mouse immunized with bovine type2 collagen in Freund's complete adjuvant assessed as inhibition of increase in clinical arthritic scores at 0.1 mg/kg, po administered bid for 10 days measured for 10 days; assay type: functional; details: B10/R3, 240 h
[6] = Thermodynamic solubility of the compound at pH 7; assay type: physicochemical; details: buffer, read-out: Therm_solubility
Summary of the method: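 The citrate salt (~5 mg) was made up at 5 mg/mL in pH-buffered solution, in triplicate. It was shaken 24 h at 600 rpm at room temperature, filtered (0.4 μm) and the final pH recorded. The filtrate was diluted in acetonitrile/water (1:1), centrifuged and quantified by HPLC-UV. Two determinations were made on two different batches.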

## C1=C/COCc2cc(ccc2OCCN2CCCC2)Nc2nccc(n2)-c2ccc(o2)COC/1 (mixture of isomers)
Mus musculus [1]
  inhibition: Dose-dependent effect
[2]
  Ratio IC50: 152
[3]
  Ratio IC50: 58
[4]
  Ratio IC50: 93

## C[C@@H]1C[C@H]2[C@@H]3CCC4=CC(=O)C=C[C@]4(C)[C@@]3(F)[C@@H](O)C[C@]2(C)[C@@]1(O)C(=O)CO [DEXAMETHASONE]
Mus musculus [5]
  inhibition in vivo at 0.1 mg/kg: 63%

## C1=C/COCc2cc(ccc2OCCN2CCCC2)Nc2nccc(n2)-c2cccc(c2)COC/1 [PACRITINIB]
[6]
  solubility thermodynamic: 0.15 mg/mL (≈ 317 µM)
